Laboratory results reported in paper PMC10108379 (RSC Advances, 2023).

What was measured:
[1] = Stability of the three components in rat plasma; assay type: in vitro ADME; conditions: for Stability, RE: n = 6
Method in brief: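 Blank rat plasma spiked with each analyte at low, medium and high QC levels, then subjected to repeated freeze–thaw cycles. Samples were thawed to room temperature and precipitated with cold methanol containing puerarin as internal standard, then vortexed 3 min and centrifuged at 12 000 rpm for 15 min. Analysis was by UPLC-MS/MS on an HSS T3 column at 30 °C (0.1% formic acid water/acetonitrile gradient). Acceptance limit: within 15%.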

[2] = system: HepG-2 cells; conditions: previous PD experiments of the group; cited from earlier work
[3] = Pharmacokinetics in rat plasma after oral administration of AR and SAR extracts; assay type: in vivo, Sprague-Dawley (SD) rats
[4] = freeze–thaw cycles, high QC (200 / 300 / 250 μg mL^−1)
[5] = −20 °C for 30 days, high QC (200 / 300 / 250 μg mL^−1)
[6] = rat plasma, oral AR extract 5 mL kg^−1, n = 6

## O=c1c2cc(O)c(O)cc2oc2cc(O)c([C@@H]3O[C@H](CO)[C@@H](O)[C@H](O)[C@H]3O)c(O)c12 [Mangiferin, mangiferin]
[1]; [4]
  Stability, RE: 10.2%
[1]; [5]
  Stability, RE: 2.3%
[2]
  glucose consumption of HepG-2 cells: improved the glucose consumption
[3]; SAR group compared to AR group, rats, oral
  increase of AUC after administration of the SAR extract: 22.3%
[3]; [6]
  T max: 5.76 ± 0.52 h
  t 1/2: 3.01 ± 0.36 h

## C[C@H]1CC[C@@]2(OC1)O[C@H]1C[C@H]3[C@@H]4CC[C@@H]5C[C@@H](O[C@@H]6O[C@H](CO)[C@H](O)[C@H](O)[C@H]6O[C@@H]6O[C@H](CO)[C@@H](O)[C@H](O)[C@H]6O)CC[C@]5(C)[C@H]4CC[C@]3(C)[C@H]1[C@@H]2C [Timosaponin AIII, timosaponin AIII]
[1]; 4 °C 24 h, −20 °C 30 days, freeze–thaw cycles, all QC levels
  relative error (RE) after each stability experiment: ≤ 10.6%
[1]; autosampler at 4 °C for 24 h, low QC (2.0 / 3.0 / 2.5 μg mL^−1)
  Stability, RE: 1.3%
[1]; [4]
  Stability, RE: 3.8%
[1]; freeze–thaw cycles, low QC (2.0 / 3.0 / 2.5 μg mL^−1)
  Stability, RE: −0.1%
[1]; freeze–thaw cycles, medium QC (20.0 / 30.0 / 25.0 μg mL^−1)
  Stability, RE: 6.8%
[1]; [5]
  Stability, RE: 10.6%
[1]; −20 °C for 30 days, low QC (2.0 / 3.0 / 2.5 μg mL^−1)
  Stability, RE: 2.2%
[1]; −20 °C for 30 days, medium QC (20.0 / 30.0 / 25.0 μg mL^−1)
  Stability, RE: 6.3%
[2]
  glucose consumption of HepG-2 cells: improved the glucose consumption
[3]; [6]
  C max: 3.67 ± 0.51 ng/mL
